The record followed here is ChEMBL document CHEMBL1135591, “Synthesis and characterization of a series of novel monoacylated ascorbic acid derivatives, 6-O-acyl-2-O-alpha-D-glucopyranosyl-L-ascorbic acids, as skin antioxidants” (J Med Chem, 2002).

Data set [1] can be described thus: Free radical scavenging assessed as color reduction of DPPH. The data set is classed as functional. A digest of the protocol: (§1)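 DPPH (0.5 mM in ethanol, 1 part) mixed with antioxidant in ethanol/H2O 1:1 (4 parts; 1.25 × 10⁻⁶ to 1.25 × 10⁻³ M solutions); DPPH in reaction 10⁻⁴ M. Room temperature, 20 min; decolorization read at 516 nm. EC50 = concentration giving 50% of blank absorbance, from dose-response curve; mean ± SD of triplicates.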
On the technique in general: DPPH is a stable violet radical that fades when it is reduced.

Data set [2] in a line: Free radical scavenging assessed as 50% reduction in DPPH absorbance (516 nm). The data set is classed as functional. The method, boiled down:
as §1

Data set [3] is described as follows: Compound was evaluated for its partition between n-octanol and water(pH 7). The data set is classed as physicochemical. The conditions noted are these: buffer. The method, boiled down:
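100 mM stock in DMSO diluted to 1 mM in 50 mM potassium phosphate buffer (pH 7.0); 5 mL aqueous solution mixed and partitioned with 5 mL n-octanol. Compound in the octanol phase quantified by HPLC (UV 240 nm). Mean ± SD, n = 6.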

For the compound `CCCCCCCCCCCCCCCC(=O)OC[C@H](O)[C@H]1OC(O)=C(OC(=O)CCCCCCCCCCCCCCC)C1=O`, the Scavenging activity in data set [1] was found to be 23.7%.

Turning to `O=C1C(OS(=O)(=O)O)=C(O)O[C@@H]1[C@@H](O)CO`, the Scavenging activity in data set [1] amounted to 0%.

For `O=C1O[C@H]([C@@H](O)CO)C(O)=C1O` [ASCORBIC ACID], the EC50 in data set [2] is given as 2.2 10uM. Also, the Distribution percent in data set [3] is listed as 0.7. Further, in data set [1], the Scavenging activity was 94.3%.

On to VITAMIN E [listing 1 of 2 here], for which the EC50 in data set [2] is 1.9 10uM.

In the case of `CCCC(=O)OC[C@H](O)[C@H]1OC(O)=C(O[C@@H]2OC(CO)[C@@H](O)C(O)[C@@H]2O)C1=O` (stereo partly specified), in data set [2], the EC50 is 5.9 10uM. Moreover, the Distribution percent in data set [3] turned out to be 4. The Scavenging activity in data set [1] turned out to be 69.2%.

On to `CCCCCCCC(=O)OC[C@H](O)[C@H]1OC(O)=C(O[C@@H]2OC(CO)[C@@H](O)C(O)[C@@H]2O)C1=O` (stereo partly specified), for which, in data set [2], the EC50 was 5.7 10uM. The compound also had a Distribution percent in data set [3] of 43.4. Further, the Scavenging activity in data set [1] is 76.6%.

For the compound `CCCCCCCCCCCCCCCC(=O)OC[C@H](O)[C@H]1OC(O)=C(O[C@@H]2OC(CO)[C@@H](O)C(O)[C@@H]2O)C1=O` (stereo partly specified), the EC50 in data set [2] is recorded as 4.1 10uM. In addition, the Distribution percent in data set [3] was 87.3. Further, the Scavenging activity in data set [1] was found to be 76.4%.

On to `O=C1C(OP(=O)(O)O)=C(O)O[C@@H]1[C@@H](O)CO`, for which the Scavenging activity in data set [1] is 1.5%.

In the case of VITAMIN E [listing 2 of 2 here], the Scavenging activity in data set [1] was found to be 90.9%.

Take `CCCCCCCCCCCCCCCC(=O)OC[C@H](O)[C@H]1OC(=O)C(O)=C1O`: the Scavenging activity in data set [1] was determined as 95.7%.

For the compound `CCCCCC(=O)OC[C@H](O)[C@H]1OC(O)=C(O[C@@H]2OC(CO)[C@@H](O)C(O)[C@@H]2O)C1=O` (stereo partly specified), the EC50 in data set [2] is recorded as 5.4 10uM. In addition, the Distribution percent in data set [3] is 8.7. In addition, in data set [1], the Scavenging activity was 73.8%.

In the case of `CCCCCCCCCC(=O)OC[C@H](O)[C@H]1OC(O)=C(O[C@@H]2OC(CO)[C@@H](O)C(O)[C@@H]2O)C1=O` (stereo partly specified), the EC50 in data set [2] was 4.2 10uM. In addition, the Distribution percent in data set [3] is 76.6. The Scavenging activity in data set [1] was 73.6%.

Turning to `CCCCCCCCCCCC(=O)OC[C@H](O)[C@H]1OC(O)=C(O[C@@H]2OC(CO)[C@@H](O)C(O)[C@@H]2O)C1=O` (stereo partly specified), the EC50 in data set [2] was 4.6 10uM. For the same compound, the Distribution percent in data set [3] is reported as 83.8. Also, the Scavenging activity in data set [1] stood at 76.2%.

Consider `CCCCCCCCCCCCCC(=O)OC[C@H](O)[C@H]1OC(O)=C(O[C@@H]2OC(CO)[C@@H](O)C(O)[C@@H]2O)C1=O` (stereo partly specified), for which the EC50 in data set [2] is 4.4 10uM. Further, the Distribution percent in data set [3] amounted to 87. For the same compound, in data set [1], the Scavenging activity is 74.1%.

Take `O=C1C(O[C@@H]2OC(CO)[C@@H](O)C(O)[C@@H]2O)=C(O)O[C@@H]1[C@@H](O)CO` (stereo partly specified): the EC50 in data set [2] is given as 6.1 10uM. In data set [3], this compound returned a Distribution percent of 0. Also, in data set [1], the Scavenging activity was 68.9%.

For `CCCCCCCCCCCCCCCCCC(=O)OC[C@H](O)[C@H]1OC(O)=C(O[C@@H]2OC(CO)[C@@H](O)C(O)[C@@H]2O)C1=O` (stereo partly specified), the EC50 in data set [2] was 4.4 10uM. The Distribution percent in data set [3] is 84.6. The Scavenging activity in data set [1] turned out to be 77.5%.
